pIC50: −log10 of the molar value. Activity calls are given as the source filed them. The rule behind the calls is not given here.
Tested on: HeLa
Assay: Induction of microtubule network depolymerization in human HeLa cells assessed as appearance of disorganised microtubules at 100 nM after 24 hrs by immunofluorescence staining based confocal microscopic analysis
Format: cell-based
Details: not given
How it was run: (§1)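 HeLa cells treated 24 h at 10, 50 or 100 nM. They were then fixed in cold 4% formaldehyde for 15 min and stained with anti-β-tubulin for 2 h at room temperature. Alexa 488 secondary and DAPI counterstain followed; imaged by confocal microscopy at 20X.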

Row | SMILES | Activity
1 | COc1cc(C(=O)c2c(N)oc3cc(C)ccc23)cc(OC)c1OC | Active

Tested on: HeLa
Assay: Induction of apoptosis in human HeLa cells assessed as viable cells at 10 nM measured after 24 hrs by Annexin V-FITC/propidium iodide staining based flow cytometry (reference value: 97.28 %)
Format: functional
Details: read-out: Activity

Row | SMILES | viability at 0.01 µM [%]
2 | COc1cc(C(=O)c2c(N)oc3cc(C)ccc23)cc(OC)c1OC | 74.4

Tested on: HeLa
Assay: Induction of apoptosis in human HeLa cells assessed as necrotic cells at 10 nM measured after 24 hrs by Annexin V-FITC/propidium iodide staining based flow cytometry (reference value: […])
Format: functional
Details: not given

Row | SMILES | Activity [%]
3 | COc1cc(C(=O)c2c(N)oc3cc(C)ccc23)cc(OC)c1OC | 12.11

Species: Bos taurus
Assay: Inhibition of [3H]colchicine binding to bovine brain tubulin at 5 uM relative to control
Details: not given
How it was run: (§2)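 [3H]colchicine binding to purified tubulin, with tubulin at 0.5 µM and colchicine at 5 µM. Compounds tested at 5 and 0.5 µM. CA-4 was run in contemporaneous experiments for comparison.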

Row | SMILES | inhibition [%]
4 | COc1ccc2oc(N)c(C(=O)c3cc(OC)c(OC)c(OC)c3)c2c1 | 73
5 | COc1cc(C(=O)c2c(N)oc3cc(Br)ccc23)cc(OC)c1OC | 92
6 | CCCOc1ccc2c(C(=O)c3cc(OC)c(OC)c(OC)c3)c(N)oc2c1 | 91
7 | COc1cc(C(=O)c2c(N)oc3cc(C)ccc23)cc(OC)c1OC | 97

Tested on: not listed separately
Assay: Inhibition of bovine brain tubulin polymerisation preincubated with compound followed by GTP addition and measured after 20 mins by turbidimetry based spectrophotometric method
Format: tissue-based, Bos taurus
Details: not given
How it was run: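 Bovine brain tubulin (10 µM) in glutamate buffer, preincubated with varying compound concentrations at 30 °C, then cooled to 0 °C. GTP added to 0.4 mM final, then warmed to 30 °C in a recording spectrophotometer. Assembly followed by turbidity at 350 nm.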

Row | SMILES | pIC50
8 | COc1ccc2oc(N)c(C(=O)c3cc(OC)c(OC)c(OC)c3)c2c1 | 6.30
9 | COc1cc(C(=O)c2c(N)oc3cc(Br)ccc23)cc(OC)c1OC | 6.24
10 | CCCOc1ccc2c(C(=O)c3cc(OC)c(OC)c(OC)c3)c(N)oc2c1 | 6.29
11 | COc1cc(C(=O)c2c(N)oc3cc(C)ccc23)cc(OC)c1OC | 6.41

Tested on: HeLa
Assay: Induction of mitochondrial membrane potential loss in human HeLa cells assessed as cells with depolarized mitochondrial membrane at 10 nM after 48 hrs by JC-1 dye-based flow cytometric analysis (reference value: 7.8 %)
Format: functional
Details: not given

Row | SMILES | Activity [%]
12 | COc1cc(C(=O)c2c(N)oc3cc(C)ccc23)cc(OC)c1OC | 42.6

Tested on: HT-29
Assay: Antiproliferative activity against human HT-29 cells assessed as inhibition of cell growth
Format: functional, cell-based
Details: not given
How it was run: (§3)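 Growth inhibition of cancer cell lines read from dose-response curves; IC50 as mean ± SEM of at least three independent experiments.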

Row | SMILES | pIC50
13 | COc1ccc2oc(N)c(C(=O)c3cc(OC)c(OC)c(OC)c3)c2c1 | 7.20
14 | COc1cc(C(=O)c2c(N)oc3cc(Br)ccc23)cc(OC)c1OC | 8.27
15 | CCCOc1ccc2c(C(=O)c3cc(OC)c(OC)c(OC)c3)c(N)oc2c1 | 7.75
16 | COc1cc(C(=O)c2c(N)oc3cc(C)ccc23)cc(OC)c1OC | 9.22

Tested on: HeLa
Assay: Induction of microtubule network depolymerization in human HeLa cells assessed as appearance of disorganised microtubules at 50 nM after 24 hrs by immunofluorescence staining based confocal microscopic analysis
Format: cell-based
Details: not given
How it was run: as §1

Row | SMILES | Activity
17 | COc1cc(C(=O)c2c(N)oc3cc(C)ccc23)cc(OC)c1OC | Active

Tested on: Daoy
Assay: Antiproliferative activity against human Daoy cells assessed as inhibition of cell growth
Format: functional, cell-based
Details: not given
How it was run: (§4)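 Compounds from 10 mM DMSO stocks; final DMSO ≤0.25%. Growth inhibition of cancer cell lines read from dose-response curves; IC50 as mean ± SEM of at least three independent experiments.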

Row | SMILES | pIC50
18 | COc1ccc2oc(N)c(C(=O)c3cc(OC)c(OC)c(OC)c3)c2c1 | 7.44
19 | COc1cc(C(=O)c2c(N)oc3cc(Br)ccc23)cc(OC)c1OC | 8.60
20 | CCCOc1ccc2c(C(=O)c3cc(OC)c(OC)c(OC)c3)c(N)oc2c1 | 8.36
21 | COc1cc(C(=O)c2c(N)oc3cc(C)ccc23)cc(OC)c1OC | 9.47

Tested on: HeLa
Assay: Induction of mitochondrial membrane potential loss in human HeLa cells assessed as cells with polarized mitochondrial membrane at 10 nM after 48 hrs by JC-1 dye-based flow cytometric analysis (reference value: 92.0 %)
Format: functional
Details: not given

Row | SMILES | Activity [%]
22 | COc1cc(C(=O)c2c(N)oc3cc(C)ccc23)cc(OC)c1OC | 57.3

Tested on: HeLa
Assay: Induction of apoptosis in human HeLa cells assessed as late apoptotic cells at 10 nM measured after 48 hrs by Annexin V-FITC/propidium iodide staining based flow cytometry (reference value: 1.22 %)
Format: functional
Details: not given

Row | SMILES | Activity [%]
23 | COc1cc(C(=O)c2c(N)oc3cc(C)ccc23)cc(OC)c1OC | 9.35

Tested on: HeLa
Assay: Induction of apoptosis in human HeLa cells assessed as viable cells at 10 nM measured after 48 hrs by Annexin V-FITC/propidium iodide staining based flow cytometry (reference value: 97.28 %)
Format: functional
Details: read-out: Activity

Row | SMILES | viability at 0.01 µM [%]
24 | COc1cc(C(=O)c2c(N)oc3cc(C)ccc23)cc(OC)c1OC | 26.4

Tested on: HeLa
Assay: Induction of apoptosis in human HeLa cells assessed as early apoptotic cells at 10 nM measured after 48 hrs by Annexin V-FITC/propidium iodide staining based flow cytometry (reference value: 0.96 %)
Format: functional
Details: not given

Row | SMILES | Activity [%]
25 | COc1cc(C(=O)c2c(N)oc3cc(C)ccc23)cc(OC)c1OC | 37.13

Tested on: HeLa
Assay: Induction of mitochondrial membrane potential loss in human HeLa cells assessed as cells with depolarized mitochondrial membrane at 10 nM after 24 hrs by JC-1 dye-based flow cytometric analysis (reference value: 7.8 %)
Format: functional
Details: not given

Row | SMILES | Activity [%]
26 | COc1cc(C(=O)c2c(N)oc3cc(C)ccc23)cc(OC)c1OC | 24.8

Tested on: HeLa
Assay: Induction of apoptosis in human HeLa cells assessed as late apoptotic cells at 10 nM measured after 24 hrs by Annexin V-FITC/propidium iodide staining based flow cytometry (reference value: 1.22 %)
Format: functional
Details: not given

Row | SMILES | Activity [%]
27 | COc1cc(C(=O)c2c(N)oc3cc(C)ccc23)cc(OC)c1OC | 2.51

Tested on: not listed separately
Assay: Cytotoxicity against normal human astrocytes assessed as inhibition of cell growth
Format: cell-based, Astrocyte
Details: not given

Row | SMILES | GI50 [nM]
28 | COc1cc(C(=O)c2c(N)oc3cc(C)ccc23)cc(OC)c1OC | > 10000

Tested on: not listed separately
Assay: Cytotoxicity against PHA-stimulated human PBL assessed as inhibition of cell growth
Format: cell-based
Details: PHA-stimulated peripheral blood lymphocytes (PBL)
How it was run: (§5)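 Peripheral blood lymphocytes from healthy donors, tested either unstimulated or stimulated with PHA; DMSO ≤0.25% final. Values are mean ± SEM of three separate experiments.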

Row | SMILES | GI50 [nM]
29 | COc1cc(C(=O)c2c(N)oc3cc(C)ccc23)cc(OC)c1OC | > 10000

Tested on: HL-60
Assay: Antiproliferative activity against human HL-60 cells assessed as inhibition of cell growth
Format: functional, cell-based
Details: not given
How it was run: as §3

Row | SMILES | pIC50
30 | COc1ccc2oc(N)c(C(=O)c3cc(OC)c(OC)c(OC)c3)c2c1 | 7.44
31 | COc1cc(C(=O)c2c(N)oc3cc(Br)ccc23)cc(OC)c1OC | 8.25
32 | CCCOc1ccc2c(C(=O)c3cc(OC)c(OC)c(OC)c3)c(N)oc2c1 | 7.38
33 | COc1cc(C(=O)c2c(N)oc3cc(C)ccc23)cc(OC)c1OC | 8.46

Tested on: HeLa
Assay: Induction of apoptosis in human HeLa cells assessed as necrotic cells at 10 nM measured after 48 hrs by Annexin V-FITC/propidium iodide staining based flow cytometry (reference value: […])
Format: functional
Details: not given

Row | SMILES | Activity [%]
34 | COc1cc(C(=O)c2c(N)oc3cc(C)ccc23)cc(OC)c1OC | 27.08

Tested on: HeLa
Assay: Induction of mitochondrial membrane potential loss in human HeLa cells assessed as cells with polarized mitochondrial membrane at 10 nM after 24 hrs by JC-1 dye-based flow cytometric analysis (reference value: 92.0 %)
Format: functional
Details: not given

Row | SMILES | Activity [%]
35 | COc1cc(C(=O)c2c(N)oc3cc(C)ccc23)cc(OC)c1OC | 74.9

Tested on: Jurkat
Assay: Antiproliferative activity against human Jurkat cells assessed as inhibition of cell growth
Format: functional, cell-based
Details: not given
How it was run: as §4

Row | SMILES | pIC50
36 | COc1ccc2oc(N)c(C(=O)c3cc(OC)c(OC)c(OC)c3)c2c1 | 7.53
37 | COc1cc(C(=O)c2c(N)oc3cc(Br)ccc23)cc(OC)c1OC | 8.55
38 | CCCOc1ccc2c(C(=O)c3cc(OC)c(OC)c(OC)c3)c(N)oc2c1 | 7.57
39 | COc1cc(C(=O)c2c(N)oc3cc(C)ccc23)cc(OC)c1OC | 9.48

Tested on: not listed separately
Assay: Cytotoxicity against human PBL assessed as inhibition of cell growth
Format: cell-based
Details: peripheral blood lymphocytes (PBL)
How it was run: as §5

Row | SMILES | GI50 [nM]
40 | COc1cc(C(=O)c2c(N)oc3cc(C)ccc23)cc(OC)c1OC | > 10000

Tested on: HeLa
Assay: Induction of apoptosis in human HeLa cells assessed as early apoptotic cells at 10 nM measured after 24 hrs by Annexin V-FITC/propidium iodide staining based flow cytometry (reference value: 0.96 %)
Format: functional
Details: not given

Row | SMILES | Activity [%]
41 | COc1cc(C(=O)c2c(N)oc3cc(C)ccc23)cc(OC)c1OC | 10.95

Tested on: SEM cells
Assay: Antiproliferative activity against human SEM cells assessed as inhibition of cell growth
Format: functional, cell-based
Details: not given
How it was run: as §4

Row | SMILES | pIC50
42 | COc1ccc2oc(N)c(C(=O)c3cc(OC)c(OC)c(OC)c3)c2c1 | 7.41
43 | COc1cc(C(=O)c2c(N)oc3cc(Br)ccc23)cc(OC)c1OC | 8.46
44 | CCCOc1ccc2c(C(=O)c3cc(OC)c(OC)c(OC)c3)c(N)oc2c1 | 7.53
45 | COc1cc(C(=O)c2c(N)oc3cc(C)ccc23)cc(OC)c1OC | 9.52

Species: Bos taurus
Assay: Inhibition of [3H]colchicine binding to bovine brain tubulin at 0.5 uM relative to control
Format: tissue-based
Details: not given
How it was run: as §2

Row | SMILES | inhibition [%]
46 | COc1cc(C(=O)c2c(N)oc3cc(Br)ccc23)cc(OC)c1OC | 56
47 | CCCOc1ccc2c(C(=O)c3cc(OC)c(OC)c(OC)c3)c(N)oc2c1 | 42
48 | COc1cc(C(=O)c2c(N)oc3cc(C)ccc23)cc(OC)c1OC | 74

Tested on: HeLa
Assay: Antiproliferative activity against human HeLa cells assessed as inhibition of cell growth
Format: functional, cell-based
Details: not given
How it was run: as §3

Row | SMILES | pIC50
49 | COc1ccc2oc(N)c(C(=O)c3cc(OC)c(OC)c(OC)c3)c2c1 | 7.25
50 | COc1cc(C(=O)c2c(N)oc3cc(Br)ccc23)cc(OC)c1OC | 8.35
51 | CCCOc1ccc2c(C(=O)c3cc(OC)c(OC)c(OC)c3)c(N)oc2c1 | 7.64
52 | COc1cc(C(=O)c2c(N)oc3cc(C)ccc23)cc(OC)c1OC | 8.96

Tested on: HeLa
Assay: Induction of microtubule network depolymerization in human HeLa cells assessed as appearance of disorganised microtubules at 10 nM after 24 hrs by immunofluorescence staining based confocal microscopic analysis
Format: cell-based
Details: not given
How it was run: as §1

Row | SMILES | Activity
53 | COc1cc(C(=O)c2c(N)oc3cc(C)ccc23)cc(OC)c1OC | Active

— ChEMBL document CHEMBL4765328 (Eur J Med Chem, 2020)
